Measured values published in ChEMBL document CHEMBL1140206 (J Med Chem, 2008).

Tests used:
[1] = molecular target: Neuronal acetylcholine receptor; alpha4/beta2 (Rattus norvegicus, UniProt P09483+P12390); assay: Displacement of [3H]epibatidine from rat recombinant alpha4beta2 nAChR expressed in HEK293 cells; assay type: cell-based
[2] = molecular target: Neuronal acetylcholine receptor subunit alpha-7 (Rattus norvegicus, UniProt Q05941); assay: Displacement of [3H]MLA from rat alpha-7 nAChR/mouse 5HT3A chimera expressed in human tsA-201 cells
[3] = molecular target: Neuronal acetylcholine receptor; alpha4/beta4 (Rattus norvegicus, UniProt P09483+P12392); assay: Displacement of [3H]epibatidine from rat recombinant alpha-4-beta-4 nAChR expressed in HEK293 cells; assay type: cell-based
[4] = molecular target: T1, Neuronal acetylcholine receptor; alpha3/beta4 (Rattus norvegicus, UniProt P04757+P12392); assay: Displacement of [3H]epibatidine from rat recombinant alpha-3-beta-4 nAChR expressed in HEK293 cells; assay type: cell-based
[5] = molecular target: Neuronal acetylcholine receptor; alpha3/beta4 (Rattus norvegicus) (UniProt P04757+P12392); assay: Agonist activity at rat alpha-3-beta-4 nAChR expressed in HEK293 cells by FMP assay relative to acetylcholine; assay type: functional, cell-based
Summary of the method: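 Stable HEK293 line; cells plated 16-24 h, washed, then loaded 30 min at 37 °C with FMP dye in Krebs buffer pH 7.4. Fluorescence (ex 530/em 560 nm) was read before and up to 1 min after agonist addition. Concentration-response curves used maximal responses, fitted to a Hill equation for EC50 and Rmax. Run in duplicate, at least three times.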

[6] = molecular target: T1, Neuronal acetylcholine receptor; alpha3/beta4; assay: Agonist activity at rat alpha-3-beta-4 nAChR expressed in HEK293 cells by FMP assay; assay type: functional, cell-based
Summary of the method: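 Stable HEK293 line; cells plated 16-24 h, washed, then loaded 30 min at 37 °C with FMP dye in Krebs buffer pH 7.4. Concentration-response curves used maximal responses, fitted to a Hill equation for EC50 and Rmax. Run in duplicate, at least three times.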

[7] = molecular target: T2, Neuronal acetylcholine receptor subunit alpha-7 (Homo sapiens, UniProt P36544); assay: Agonist activity at human alpha-7 nAChR expressed in Xenopus oocytes by two-electrode voltage clamp technique at 320 uM relative to acetylcholine; assay type: functional, cell-based; conditions: Oocyte
Summary of the method: (§1)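 Defolliculated Xenopus oocytes received 40-50 ng total cRNA of human α7, α3+β4 (1:1) or α4+β2 and were kept at 17 °C. Two-electrode clamp at -60 mV used 3 M KCl electrodes in Oocyte Ringer's pH 7.4, with 12 s agonist pulses 5 min apart at 2.5 mL/min. Peak current was normalized to saturating ACh in the same oocyte (10 mM α7; 1 mM α3β4, α4β2).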

[8] = molecular target: T3, Neuronal acetylcholine receptor; alpha3/beta4 (Homo sapiens, UniProt P30926+P32297); assay: Agonist activity at human alpha3beta4 nAChR expressed in Xenopus oocytes by two-electrode voltage clamp technique at 320 uM relative to acetylcholine; assay type: functional, cell-based; conditions: Oocyte; summary of the method: as §1
[9] = molecular target: T2, Neuronal acetylcholine receptor subunit alpha-7; assay: Agonist activity at human alpha-7 nAChR expressed in Xenopus oocytes by two-electrode voltage clamp technique; assay type: functional, cell-based, Oocyte; summary of the method: as §1
[10] = molecular target: T4, Neuronal acetylcholine receptor; alpha4/beta2 (Homo sapiens, UniProt P17787+P43681); assay: Agonist activity at human alpha-4-beta-2 nAChR expressed in Xenopus oocytes by two-electrode voltage clamp technique relative to acetylcholine; assay type: functional, cell-based; conditions: Oocyte; summary of the method: as §1
[11] = molecular target: T3, Neuronal acetylcholine receptor; alpha3/beta4; assay: Agonist activity at human alpha-3-beta-4 nAChR expressed in Xenopus oocytes by two-electrode voltage clamp technique; assay type: functional, cell-based, Oocyte; summary of the method: as §1
[12] = molecular target: T4, Neuronal acetylcholine receptor; alpha4/beta2; assay: Agonist activity at human alpha-4-beta-2 nAChR expressed in Xenopus oocytes by two-electrode voltage clamp technique; assay type: functional, cell-based, Oocyte; summary of the method: as §1

T3 sequence (P30926 whole entry): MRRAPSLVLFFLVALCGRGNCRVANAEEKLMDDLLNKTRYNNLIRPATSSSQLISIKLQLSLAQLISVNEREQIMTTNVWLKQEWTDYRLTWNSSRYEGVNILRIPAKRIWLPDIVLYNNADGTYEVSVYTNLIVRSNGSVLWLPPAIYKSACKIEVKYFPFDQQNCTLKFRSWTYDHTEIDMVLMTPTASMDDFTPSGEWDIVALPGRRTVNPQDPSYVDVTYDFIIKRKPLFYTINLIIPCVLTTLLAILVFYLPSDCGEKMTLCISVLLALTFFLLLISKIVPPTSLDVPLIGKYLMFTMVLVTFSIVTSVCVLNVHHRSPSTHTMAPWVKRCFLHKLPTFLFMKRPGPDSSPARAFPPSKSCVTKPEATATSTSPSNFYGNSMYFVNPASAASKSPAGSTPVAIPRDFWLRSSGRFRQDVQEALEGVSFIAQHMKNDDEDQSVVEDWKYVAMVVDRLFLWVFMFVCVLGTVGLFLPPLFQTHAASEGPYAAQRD
T3 sequence (P32297 whole entry): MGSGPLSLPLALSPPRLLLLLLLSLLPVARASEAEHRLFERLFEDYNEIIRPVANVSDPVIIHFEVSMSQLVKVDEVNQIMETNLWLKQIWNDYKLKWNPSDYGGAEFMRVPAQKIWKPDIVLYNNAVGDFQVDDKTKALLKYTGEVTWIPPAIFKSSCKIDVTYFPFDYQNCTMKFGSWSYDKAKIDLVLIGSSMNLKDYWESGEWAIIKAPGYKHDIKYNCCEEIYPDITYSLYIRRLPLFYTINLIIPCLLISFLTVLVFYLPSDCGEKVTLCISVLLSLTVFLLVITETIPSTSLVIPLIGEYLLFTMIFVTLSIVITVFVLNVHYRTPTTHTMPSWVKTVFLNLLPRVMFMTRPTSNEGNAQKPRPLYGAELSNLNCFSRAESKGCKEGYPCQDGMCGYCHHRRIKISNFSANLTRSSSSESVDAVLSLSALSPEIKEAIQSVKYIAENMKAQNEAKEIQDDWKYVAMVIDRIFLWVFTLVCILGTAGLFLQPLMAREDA
Chain of Neuronal acetylcholine receptor subunit alpha-7 (Rattus norvegicus, UniProt Q05941) (Q05941 23-502 limits assumed): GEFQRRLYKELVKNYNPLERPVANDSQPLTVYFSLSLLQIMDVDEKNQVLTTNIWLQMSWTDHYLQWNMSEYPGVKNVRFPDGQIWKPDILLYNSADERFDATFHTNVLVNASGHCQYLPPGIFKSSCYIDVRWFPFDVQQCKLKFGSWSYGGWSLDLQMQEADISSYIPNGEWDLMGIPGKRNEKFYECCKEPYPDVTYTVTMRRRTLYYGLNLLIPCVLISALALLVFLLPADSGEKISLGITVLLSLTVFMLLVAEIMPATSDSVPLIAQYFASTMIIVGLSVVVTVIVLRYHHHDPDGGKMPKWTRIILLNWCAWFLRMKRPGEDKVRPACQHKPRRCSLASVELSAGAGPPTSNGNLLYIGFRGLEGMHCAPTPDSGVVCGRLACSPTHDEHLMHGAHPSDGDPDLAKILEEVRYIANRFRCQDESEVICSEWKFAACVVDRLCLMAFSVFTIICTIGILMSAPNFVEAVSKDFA
T1 sequence (P04757 whole entry): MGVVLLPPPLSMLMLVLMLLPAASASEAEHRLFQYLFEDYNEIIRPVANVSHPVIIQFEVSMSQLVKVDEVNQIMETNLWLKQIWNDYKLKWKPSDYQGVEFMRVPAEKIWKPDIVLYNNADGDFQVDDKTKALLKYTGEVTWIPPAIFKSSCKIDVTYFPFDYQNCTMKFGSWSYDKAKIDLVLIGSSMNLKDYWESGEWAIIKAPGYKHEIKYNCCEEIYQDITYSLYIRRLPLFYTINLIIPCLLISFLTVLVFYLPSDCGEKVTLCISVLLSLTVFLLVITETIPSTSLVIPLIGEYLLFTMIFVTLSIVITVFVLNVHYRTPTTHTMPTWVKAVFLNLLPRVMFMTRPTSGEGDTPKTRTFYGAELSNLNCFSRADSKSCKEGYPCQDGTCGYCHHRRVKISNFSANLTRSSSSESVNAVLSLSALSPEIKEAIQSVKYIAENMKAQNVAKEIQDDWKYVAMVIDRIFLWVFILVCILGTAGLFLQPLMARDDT
T1 sequence (P12392 whole entry): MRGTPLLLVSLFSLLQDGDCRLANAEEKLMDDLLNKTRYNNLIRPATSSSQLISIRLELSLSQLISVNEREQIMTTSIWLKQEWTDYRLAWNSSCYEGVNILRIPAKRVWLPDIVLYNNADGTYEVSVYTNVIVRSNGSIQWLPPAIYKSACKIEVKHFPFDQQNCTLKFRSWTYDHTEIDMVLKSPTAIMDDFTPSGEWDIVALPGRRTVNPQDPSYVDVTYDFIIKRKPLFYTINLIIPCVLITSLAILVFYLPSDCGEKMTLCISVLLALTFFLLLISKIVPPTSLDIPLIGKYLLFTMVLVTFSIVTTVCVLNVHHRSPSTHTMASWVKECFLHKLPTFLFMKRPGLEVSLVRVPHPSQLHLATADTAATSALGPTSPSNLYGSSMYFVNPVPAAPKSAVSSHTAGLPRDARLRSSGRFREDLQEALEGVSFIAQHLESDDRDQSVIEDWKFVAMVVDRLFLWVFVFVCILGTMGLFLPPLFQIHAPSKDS
T2 sequence (P36544 whole entry): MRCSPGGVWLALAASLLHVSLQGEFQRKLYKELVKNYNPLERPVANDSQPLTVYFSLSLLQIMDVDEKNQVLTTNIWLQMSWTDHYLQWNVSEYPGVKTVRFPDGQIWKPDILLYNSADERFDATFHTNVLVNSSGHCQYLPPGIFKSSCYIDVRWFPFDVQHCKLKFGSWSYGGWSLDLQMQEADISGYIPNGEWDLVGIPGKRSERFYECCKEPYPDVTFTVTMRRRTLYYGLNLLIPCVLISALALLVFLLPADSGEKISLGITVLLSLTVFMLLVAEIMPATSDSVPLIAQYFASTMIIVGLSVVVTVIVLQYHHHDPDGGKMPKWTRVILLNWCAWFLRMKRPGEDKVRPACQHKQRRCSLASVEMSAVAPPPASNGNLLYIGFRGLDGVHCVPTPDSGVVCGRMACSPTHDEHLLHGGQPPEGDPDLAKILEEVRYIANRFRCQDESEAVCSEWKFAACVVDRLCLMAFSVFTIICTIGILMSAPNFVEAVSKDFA
Chain of Neuronal acetylcholine receptor; alpha4/beta4 (P09483 whole entry): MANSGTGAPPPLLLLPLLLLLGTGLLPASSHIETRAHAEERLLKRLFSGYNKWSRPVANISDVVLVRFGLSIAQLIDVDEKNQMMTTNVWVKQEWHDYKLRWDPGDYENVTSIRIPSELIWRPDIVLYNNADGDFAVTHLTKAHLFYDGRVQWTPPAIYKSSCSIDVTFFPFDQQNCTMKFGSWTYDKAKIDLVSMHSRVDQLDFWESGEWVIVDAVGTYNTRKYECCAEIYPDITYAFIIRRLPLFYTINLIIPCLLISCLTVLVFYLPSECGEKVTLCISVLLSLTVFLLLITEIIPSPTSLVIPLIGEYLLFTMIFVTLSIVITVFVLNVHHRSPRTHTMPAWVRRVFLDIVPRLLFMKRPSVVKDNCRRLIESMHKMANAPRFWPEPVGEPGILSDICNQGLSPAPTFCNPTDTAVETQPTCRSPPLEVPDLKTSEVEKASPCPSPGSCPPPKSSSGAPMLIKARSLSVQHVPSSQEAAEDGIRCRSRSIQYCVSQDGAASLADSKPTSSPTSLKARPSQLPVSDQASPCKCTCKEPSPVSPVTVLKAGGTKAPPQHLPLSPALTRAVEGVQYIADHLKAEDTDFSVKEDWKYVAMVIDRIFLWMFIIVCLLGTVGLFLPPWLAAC
Chain of Neuronal acetylcholine receptor; alpha4/beta4 (P12392 whole entry): as the sequence (P12392 whole entry) above
Chain of Neuronal acetylcholine receptor; alpha4/beta2 (Rattus norvegicus, UniProt P09483+P12390) (P09483 whole entry): as the sequence (P09483 whole entry) above
Chain of Neuronal acetylcholine receptor; alpha4/beta2 (Rattus norvegicus, UniProt P09483+P12390) (P12390 whole entry): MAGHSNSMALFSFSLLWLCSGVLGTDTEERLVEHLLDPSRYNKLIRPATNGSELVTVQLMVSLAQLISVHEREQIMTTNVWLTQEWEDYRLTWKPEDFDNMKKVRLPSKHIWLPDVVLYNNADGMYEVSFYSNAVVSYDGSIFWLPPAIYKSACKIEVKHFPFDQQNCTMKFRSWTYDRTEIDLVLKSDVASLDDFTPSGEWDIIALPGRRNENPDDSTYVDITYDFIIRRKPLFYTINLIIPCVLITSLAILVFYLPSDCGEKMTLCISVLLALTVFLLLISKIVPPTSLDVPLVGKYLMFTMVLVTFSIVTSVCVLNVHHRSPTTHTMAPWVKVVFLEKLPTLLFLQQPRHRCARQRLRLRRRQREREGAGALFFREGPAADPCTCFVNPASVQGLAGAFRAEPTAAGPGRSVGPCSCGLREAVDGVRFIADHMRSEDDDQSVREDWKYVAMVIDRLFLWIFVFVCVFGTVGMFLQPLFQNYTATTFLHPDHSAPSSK

SMILES | Ki [1] [µM] | Ki [2] [µM] | Ki [3] [µM] | Ki [4] [µM] | Activity [5] [%] | EC50 ([6]; read-out: EC50) [µM] | Ki ([6]; read-out: Ki) [µM] | Ki ([6]; read-out: pKi (converted)) [µM] | Activity [7] [%] | Activity [8] [%] | EC50 ([9]; read-out: EC50) [µM] | EC50 ([9]; read-out: pEC50 (converted)) [µM] | Activity [10] [%] | EC50 ([11]; read-out: EC50) [µM] | EC50 ([11]; read-out: pEC50 (converted)) [µM] | EC50 [12] [µM] | EC50 ([6]; read-out: pEC50 (converted)) [µM]
CC(CCOC(=O)c1ccccc1)N(C)C (configuration not stated) | 0.32 | 190 | 10 | 100 | – | – | – | – | – | – | – | – | – | – | – | – | –
CC(C)C(=O)OCCC(C)N(C)C (configuration not stated) | 0.03 | > 1000 | 0.76 | 8.5 | 100 | 24 | – | – | – | – | – | – | – | – | – | – | –
CC(CCOC(=O)N1CC(F)(F)C1)N(C)C (configuration not stated) | 0.058 | – | 1.6 | – | 75 | – | – | – | – | – | – | – | – | – | – | – | –
CC(CCOC(=O)N(C)C)N(C)C (configuration not stated) | 0.02 | > 1000 | 0.15 | 0.42 | 105 | – | 0.0077 | 7.94 | – | – | – | – | – | – | – | – | –
CC1CN(C(=O)OCCC(C)N(C)C)C1 (configuration not stated) | 0.0021 | > 1000 | 0.26 | 23 | 91 | – | 0.048 | 50.1 | 0.9 | 12 | > 320 | > 316 | 9.5 | > 320 | > 316 | 85 | –
CC(CCOC(=O)N1CCC1(C)C)N(C)C (configuration not stated) | 0.21 | – | 3.2 | 25 | 90 | – | 0.051 | 50.1 | – | – | – | – | – | – | – | – | –
CC1CN(C(=O)OCC[C@@H](C)N(C)C)C1 | 0.00091 | – | 0.18 | 19 | – | – | – | – | – | – | – | – | – | – | – | – | –
CC1CN(C(=O)OCC[C@H](C)N(C)C)C1 | 0.057 | – | 7.1 | 100 | – | – | – | – | – | – | – | – | – | – | – | – | –
CC(CCOC(=O)N1CCC1)N(C)C (configuration not stated) | 0.0051 | – | 0.19 | 11 | 106 | – | 0.023 | 25.1 | – | 23 | – | – | 66 | > 320 | > 316 | 7.1 | –
CC(CCOC(=O)n1cccc1)N(C)C (configuration not stated) | 0.31 | > 1000 | 11 | 100 | 27 | – | 0.1 | 316 | – | – | – | – | – | – | – | – | –
CC(CCOC(=O)N1CC(C)(C)C1)N(C)C (configuration not stated) | 0.058 | – | 0.72 | 300 | 43 | – | 0.3 | 316 | – | – | – | – | – | – | – | – | –
CC(=O)OCCC(C)N(C)C (configuration not stated) | 0.065 | > 1000 | 0.37 | 4.1 | 97 | 23 | – | – | – | – | – | – | – | – | – | – | –
CC(CCOC(=O)N1CCCC1)N(C)C (configuration not stated) | 0.21 | – | 2.2 | 25 | – | – | – | – | – | – | – | – | – | – | – | – | –
CC(CCOC(=O)C1CC1)N(C)C (configuration not stated) | 0.0038 | 280 | 0.26 | 4.2 | 105 | – | – | – | – | – | – | – | – | – | – | – | 7.94
CC(CCOC(=O)N1CCCCC1)N(C)C (configuration not stated) | 0.091 | – | 0.35 | 2.6 | – | – | – | – | – | – | – | – | – | – | – | – | –
CC(CCOC(=O)N1CCC1C)N(C)C (configuration not stated) | 0.015 | > 1000 | 0.23 | 2.5 | 89 | – | 0.0054 | 5.01 | – | – | – | – | – | – | – | – | –
CC(CCOC(=O)C1CCC1)N(C)C (configuration not stated) | 0.1 | 290 | 0.46 | 3.5 | 85 | 8.5 | – | – | – | – | – | – | – | – | – | – | –
